# Published values collected from several papers.
# Lines come from different studies, so protocols differ.
Compound,tested on,test,test system,setting,endpoint,value
N.N.[Cl][Pt][Cl],SU-DHL-8,"cell growth or viability, ATP luminescence",,72 h,IC50,940 nM
CCN(CC)CCCC(C)Nc1ccnc2cc(Cl)ccc12 (stereo not shown),Plasmodium knowlesi,"parasite growth, SYBR Green",,,IC50,19.5 nM
NC(=O)c1nc(F)c[nH]c1=O,Influenza A virus,"viral replication, inhibitor",H1N1 PR/8,,EC50,1320 nM
O=c1c2ccccc2[se]n1-c1ccccc1,Influenza A virus,viral replication,"Vero, H1N1",48 h,IC50,1570 nM
CC[C@H](C)C[C@H](C)CCCCCCCCC(=O)N[C@H]1C[C@@H](O)[C@@H](NCCN)NC(=O)[C@@H]2[C@@H](O)CCN2C(=O)[C@H]([C@H](O)CCN)NC(=O)[C@H]([C@H](O)[C@@H](O)c2ccc(O)cc2)NC(=O)[C@@H]2C[C@@H](O)CN2C(=O)[C@H]([C@@H](C)O)NC1=O,Pichia kudriavzevii,"microbial killing, broth dilution",ATCC14243,48 h,MFC,4 µg/mL
O=c1[nH]cc(F)c(=O)[nH]1,Influenza A virus,"viral replication, inhibitor, ELISA","MDCK, H1N1",24 h,IC50,50400 nM
CN[C@H](CC(C)C)C(=O)N[C@H]1C(=O)N[C@@H](CC(N)=O)C(=O)N[C@H]2C(=O)N[C@H]3C(=O)N[C@H](C(=O)N[C@H](C(=O)O)c4cc(O)cc(O)c4-c4cc3ccc4O)[C@H](O)c3ccc(c(Cl)c3)Oc3cc2cc(c3O[C@@H]2O[C@H](CO)[C@@H](O)[C@H](O)[C@H]2O[C@H]2C[C@](C)(N)[C@H](O)[C@H](C)O2)Oc2ccc(cc2Cl)[C@H]1O,Enterococcus,"microbial growth, broth dilution",VRE,,MIC,> 64 µg/mL
NC(=O)c1ncn([C@@H]2O[C@H](CO)[C@@H](O)[C@H]2O)n1,Influenza A virus,"viral replication, inhibitor, ELISA","MDCK, H1N1",24 h,IC50,3440 nM
C[C@@H]1C[C@@H]([C@H](O)CC2CC(=O)NC(=O)C2)C(=O)[C@@H](C)C1,Fusarium solani,"microbial growth, broth dilution",,,MIC,12 µg/mL
CC(C)C(=O)OC[C@H]1O[C@@H](n2ccc(NO)nc2=O)[C@H](O)[C@@H]1O,Influenza A virus,"viral replication, inhibitor, ELISA","MDCK, H1N1",24 h,IC50,28300 nM
N=C(CC(O)c1cc2c(F)cc(F)cc2c2cc(C(F)(F)F)ccc12)Nc1ccc(Br)cc1 (stereo not shown),Plasmodium knowlesi,"parasite growth, SYBR Green",,,IC50,3.3 nM
Nc1ccn([C@@H]2O[C@H](CO)[C@@H](O)C2(F)F)c(=O)n1,Influenza A virus,"viral replication, inhibitor, ELISA","MDCK, H1N1",24 h,IC50,640 nM
COC(=O)OCOc1c2n(ccc1=O)N([C@@H]1c3ccccc3SCc3c1ccc(F)c3F)[C@@H]1COCCN1C2=O,Influenza A virus,"viral replication, inhibitor","MDCK, H1N1 WSN",,EC50,0.946 nM
